For experiment [1], the system named is OPM-2. The experiment in a line: Antitumor activity against human OPM2 cells xenografted in SCID-Beige mouse assessed as tumor growth inhibition at 150 mg/kg, po qd for 21 days measured twice per week during compound dosing relative to control. It is filed as functional. As to conditions: OPM-2, po, 504 h, read-out: TGI.
The test system of experiment [2] is OPM-2. In words: Antitumor activity against human OPM2 cells xenografted in SCID-Beige mouse assessed as tumor growth inhibition at 100 mg/kg, po qd for 14 days measured twice per week during compound dosing relative to control. In kind it is functional. As to conditions: OPM-2, po, 336 h, read-out: TGI. A digest of the protocol: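 OPM-2 multiple myeloma xenografts in mice dosed orally over 14 days. Either once daily at 100 mg/kg or twice daily at 50 mg/kg ×2, the same total dose. Tumor growth inhibition was calculated over the treatment period. Mean ± SE, n = 10 per group.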
(In xenograft studies the graft and the host belong to different species.)

Our source for the inhibition in vivo values is ChEMBL document CHEMBL4038268, “Methylpyrrole inhibitors of BET bromodomains” (Bioorg Med Chem Lett, 2017).

As for `Cc1[nH]c(-c2cc(S(C)(=O)=O)ccc2Oc2ccc(F)cc2F)c2c1C(=O)NCC2`, the inhibition in vivo at 150 mg/kg in the experiment with OPM-2 [1] was 68%. In the case of `Cc1[nH]c(-c2cc(NS(C)(=O)=O)ccc2Oc2ccccc2)c2c1C(=O)CCC2`, in the experiment on OPM-2 [2], the inhibition in vivo at 100 mg/kg is 53%.
